Test results reported in the RNAGym collection of RNA variant scans (doi:10.1101/gad.245936.114).
Fewer inactive variants are shown than the library holds.

B1: tRNA (parent)
chain: CUCUCGGUAGCCAAGUUGGUUUAAGGCGCAAGACUUUAAUUUAUCACUACGAAAUCUUGAGAUCGGGCGUUCGACUCGCCCCCGGGAGAUUUUUUCCUCGAGCAA

Variants of: B1
Test: nonsense suppression (GFP-seq) (ratio to wild type); higher = more function; SUP4oc tRNA, yeast GFP reporter sort-seq
Summary of the method: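 Nonsense suppression (GFPSEQ) is the median GFP/RFP ratio of each sorting bin, weighted by the variant's estimated share of cells in that bin and expressed relative to the unmutated parent tRNA. Yeast strains carried genome-integrated variants of an ochre-suppressor tRNA from a library with ~3% random mutations, plus a galactose-driven GFP ochre reporter and RFP, and were grown in raffinose/galactose medium containing 80 mg/L adenine. Cells were sorted into GFP/RFP bins, each bin was Illumina-sequenced (phred ≥30), and variants were kept only with ≥100 reads and ≥30 cells.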
In the case of U4A U76A, the nonsense suppression is reported as 0.0437.
For U17C A30U, the nonsense suppression was 0.16.
C3U G61A showed a nonsense suppression of 0.198.
In the case of G69C G88U, the nonsense suppression is reported as ≤ 0.026.
In the case of C12U G26U G84A, the nonsense suppression is reported as ≤ 0.026.
For G7U C56U, the nonsense suppression was ≤ 0.026.
U16A A30G showed a nonsense suppression of 0.312.
C82U G85A showed a nonsense suppression of 0.99.
With G15U G19A A54U A62G C79A the nonsense suppression was ≤ 0.026.
For C27A A62C, the nonsense suppression was 0.349.
For C72U G78A, the nonsense suppression was 0.0322.
Work on A9U G28C G85A yielded a nonsense suppression of 0.0603.
In the case of A54U A60U, the nonsense suppression is reported as 0.965.
For C12G U70A, the nonsense suppression was ≤ 0.026.
In the case of G66A C72G, the nonsense suppression is reported as ≤ 0.026.
G28A G67A gave a nonsense suppression of 0.209.
U21C G67A showed a nonsense suppression of 0.0282.
U4C G15A showed a nonsense suppression of 0.746.
With G15C C27G A31C the nonsense suppression was ≤ 0.026.
Work on A24C C75G yielded a nonsense suppression of 1.11.
For G26U U71G G85U, the nonsense suppression was ≤ 0.026.
Variant A13U G78A has a nonsense suppression of 0.179.
In the case of G10U C29A, the nonsense suppression is reported as ≤ 0.026.
In the case of G78A A87G, the nonsense suppression is reported as 0.294.
For G88U A89C, the nonsense suppression was ≤ 0.026.
In the case of A24C G73C G84C, the nonsense suppression is reported as ≤ 0.026.
In the case of U2G C77U, the nonsense suppression is reported as ≤ 0.026.
For U8C U16A A30C A54C, the nonsense suppression was ≤ 0.026.
In the case of A54U G67A, the nonsense suppression is reported as 0.0673.
With C3U G66C the nonsense suppression was 0.0288.
For U8A U57C G85U, the nonsense suppression was ≤ 0.026.
In the case of U17A U20G G32A G61A C80U, the nonsense suppression is reported as ≤ 0.026.
A54U G61U gave a nonsense suppression of 1.16.
With A31C G61A C75G the nonsense suppression was ≤ 0.026.
In the case of C1U G66U G86A, the nonsense suppression is reported as ≤ 0.026.
In the case of U4C U63C G67A, the nonsense suppression is reported as ≤ 0.026.
U4G A24C gave a nonsense suppression of 0.134.
With C29G the nonsense suppression was ≤ 0.026.
For G26C C29U G67U, the nonsense suppression was ≤ 0.026.
In the case of U63A C75G, the nonsense suppression is reported as 1.13.
In the case of G10C A24U A30G A33U U55A C80U, the nonsense suppression is reported as ≤ 0.026.
U4C A13U G78A showed a nonsense suppression of 0.424.
Variant U20C G28A U57G C77A has a nonsense suppression of 0.813.
In the case of C11A G26C G66U, the nonsense suppression is reported as ≤ 0.026.
With C3U A31G the nonsense suppression was 0.0805.
In the case of G10C U35A G66C G85U, the nonsense suppression is reported as ≤ 0.026.
For U4C C12G C64G G66C, the nonsense suppression was ≤ 0.026.
Work on U22G A31U yielded a nonsense suppression of 0.0872.
In the case of C29A A54U C56U G66C, the nonsense suppression is reported as ≤ 0.026.
In the case of C34U U63C G85C, the nonsense suppression is reported as ≤ 0.026.
With C34A G65C G85C the nonsense suppression was ≤ 0.026.
For G7C C29G, the nonsense suppression was ≤ 0.026.
G10U C27A G85A showed a nonsense suppression of 0.159.
In the case of C3U U35G G61A, the nonsense suppression is reported as ≤ 0.026.
U22G C29U gave a nonsense suppression of 1.15.
For U2G A74C, the nonsense suppression was ≤ 0.026.
In the case of A14C A31C U58C C72A U76C C77G, the nonsense suppression is reported as ≤ 0.026.
In the case of U17G A24C, the nonsense suppression is reported as 0.653.
For G18C G19A A24U, the nonsense suppression was ≤ 0.026.
For U17G C64A, the nonsense suppression was 0.0364.
In the case of C1A A31U G84A G88A, the nonsense suppression is reported as ≤ 0.026.
U17A U55C showed a nonsense suppression of 0.176.
In the case of C83U G84U, the nonsense suppression is reported as 0.027.
In the case of C1A C5G A13G G18C A54U G65C, the nonsense suppression is reported as ≤ 0.026.
For A74G G84C, the nonsense suppression was ≤ 0.026.
With C83U A87U the nonsense suppression was ≤ 0.026.
In the case of G26U U70G C79U, the nonsense suppression is reported as ≤ 0.026.
In the case of A30C A60U U63A G69C, the nonsense suppression is reported as ≤ 0.026.
C5U G85A gave a nonsense suppression of 0.08.
In the case of A33C G61A A62G G73C, the nonsense suppression is reported as ≤ 0.026.
Variant U2C C75U has a nonsense suppression of 0.206.
For A33U G73C, the nonsense suppression was ≤ 0.026.
A24U A30U showed a nonsense suppression of 0.0403.
In the case of U4C A31U, the nonsense suppression is reported as 1.04.
In the case of C1A C3G U58A C68G, the nonsense suppression is reported as ≤ 0.026.
Work on A60U U76C yielded a nonsense suppression of 1.05.
In the case of A23U G28C, the nonsense suppression is reported as ≤ 0.026.
In the case of A13G U21C, the nonsense suppression is reported as 0.211.
A13U G28C gave a nonsense suppression of 0.227.
U4C G6U showed a nonsense suppression of 0.959.
With U4C A54C the nonsense suppression was 1.01.
With U58G G85U G86U the nonsense suppression was ≤ 0.026.
U17C showed a nonsense suppression of 1.05.
For C72U G73C C79G, the nonsense suppression was ≤ 0.026.
For A33G A74C C80A, the nonsense suppression was ≤ 0.026.
U20G A60U gave a nonsense suppression of 1.12.
With A9G G61U the nonsense suppression was 1.1.
In the case of G15C U22C G28C, the nonsense suppression is reported as ≤ 0.026.
With G28U G61C the nonsense suppression was 0.321.
C3U G73A gave a nonsense suppression of 0.0656.
With G28A U63C G85U the nonsense suppression was 0.0331.
Work on C3U U4C yielded a nonsense suppression of 0.859.
In the case of U70A C80G, the nonsense suppression is reported as ≤ 0.026.
In the case of A30U U55C A87C A89U, the nonsense suppression is reported as 0.0456.
In the case of A54U G85C, the nonsense suppression is reported as 0.208.
A30G A54U showed a nonsense suppression of 1.2.
In the case of C68U G85C, the nonsense suppression is reported as ≤ 0.026.
Variant A24U C29U has a nonsense suppression of 0.233.
With G66A G67A G86C the nonsense suppression was ≤ 0.026.
For C34A C68A A87U, the nonsense suppression was ≤ 0.026.
In the case of C27G A33U C34G C83G G85A, the nonsense suppression is reported as ≤ 0.026.
In the case of C56A U71A, the nonsense suppression is reported as ≤ 0.026.
With G6A G10A G19C A54U G73C G88U the nonsense suppression was ≤ 0.026.
In the case of U17C G19A C27G, the nonsense suppression is reported as ≤ 0.026.
Variant A24C C81U has a nonsense suppression of 0.2.
In the case of C3U U17A, the nonsense suppression is reported as 0.194.
C72U G85U gave a nonsense suppression of 0.0294.
In the case of A60U U70C U76C, the nonsense suppression is reported as ≤ 0.026.
In the case of G86C A87G, the nonsense suppression is reported as 0.0881.
For U20G G61C, the nonsense suppression was 0.615.
Work on C3U U4C A9C yielded a nonsense suppression of 1.11.
Variant U20G A30U has a nonsense suppression of 0.444.
In the case of G7A G26U, the nonsense suppression is reported as ≤ 0.026.
Work on C29U C82U yielded a nonsense suppression of 0.224.
In the case of C3U G7A U17G, the nonsense suppression is reported as ≤ 0.026.
Variant A23U C29U has a nonsense suppression of 0.112.
For U63G C80U, the nonsense suppression was ≤ 0.026.
For U57C C81U G84U, the nonsense suppression was ≤ 0.026.
In the case of G6U C81A, the nonsense suppression is reported as ≤ 0.026.
For A54G G61A U76C C77G, the nonsense suppression was ≤ 0.026.
U20G G85C showed a nonsense suppression of 0.0271.
Work on C68U yielded a nonsense suppression of 1.05.
In the case of U2C A30U A31G A62G G67A G86C, the nonsense suppression is reported as ≤ 0.026.
For U22C U63C C68U, the nonsense suppression was 0.0629.
With A23G C29U the nonsense suppression was 0.142.
Work on A9U C77U yielded a nonsense suppression of 0.0389.
In the case of C27A U55A G85A, the nonsense suppression is reported as ≤ 0.026.
Work on U4C A13C yielded a nonsense suppression of 1.05.
A13C C68U gave a nonsense suppression of 0.836.
A30G A74C gave a nonsense suppression of 0.0554.
With A13G the nonsense suppression was 0.191.
With U2G A14C G84C the nonsense suppression was ≤ 0.026.
For C29U, the nonsense suppression was 1.07.
With G18U U76C G86U the nonsense suppression was ≤ 0.026.
In the case of U4A U17A U22C, the nonsense suppression is reported as 0.0499.
For C1U G67C, the nonsense suppression was ≤ 0.026.
For U2A A30U, the nonsense suppression was 0.031.
For U4G G73C, the nonsense suppression was 0.0291.
In the case of U2G U58G C83G, the nonsense suppression is reported as ≤ 0.026.
With U2A G86A the nonsense suppression was ≤ 0.026.
U4G U20G gave a nonsense suppression of 0.834.
In the case of C27G C79A, the nonsense suppression is reported as ≤ 0.026.
For A13U U57A G65A, the nonsense suppression was ≤ 0.026.
Variant C3G A54C has a nonsense suppression of 0.0677.
U16C G61U G73A gave a nonsense suppression of 0.438.
For C12U A23C G78C, the nonsense suppression was ≤ 0.026.
Variant A23G U63A has a nonsense suppression of 0.0418.
With U22G A24C the nonsense suppression was 0.817.
In the case of U20G A33U, the nonsense suppression is reported as 0.0902.
With C81A G85U the nonsense suppression was ≤ 0.026.
For C3U C12U C82G, the nonsense suppression was ≤ 0.026.
G65A G78A showed a nonsense suppression of 0.0493.
With C68G G69A the nonsense suppression was ≤ 0.026.
In the case of U21G G28A, the nonsense suppression is reported as 1.14.
In the case of U8A C27G A54G C79U, the nonsense suppression is reported as ≤ 0.026.
For U2A G32U C34U, the nonsense suppression was ≤ 0.026.
Work on G85C yielded a nonsense suppression of 0.163.
In the case of C64G C79A, the nonsense suppression is reported as ≤ 0.026.
In the case of A9C U58G G61U, the nonsense suppression is reported as ≤ 0.026.
For C27A G61U G86U, the nonsense suppression was ≤ 0.026.
In the case of G69A C82G, the nonsense suppression is reported as ≤ 0.026.
In the case of U4C A31G G65A, the nonsense suppression is reported as ≤ 0.026.
In the case of G15C G67A, the nonsense suppression is reported as ≤ 0.026.
With U8A G26C A31U U55A U71A the nonsense suppression was ≤ 0.026.
For U4A C5A, the nonsense suppression was 0.0374.
With A23U G25U G69C the nonsense suppression was ≤ 0.026.
U20G G85U gave a nonsense suppression of 0.81.
